Screening data: PubChem BioAssay, several laboratories
PvdQ acylase = blocks Pseudomonas aeruginosa PvdQ acylase activity; inhibition, % at 10 µM; AID 488965; 0.063% of 340,000 active; purified PvdQ acylase, fluorescence plate reader; in the data active = inhibition above about 30%, passing the limit was not always enough;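 note: 0% = vehicle neutral wells and 100% = reference inhibitor wells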
IMP-1 inh = inhibitors of Pseudomonas aeruginosa IMP-1 metallo-beta-lactamase | purified IMP-1, nitrocefin hydrolysis, epi-absorbance fluorescence | inhibition, % at 5.6 µM | 0.45% of 290,000 active;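 active = inhibition above the mean plus 3 SD of all compounds in the same screening run, cut at about 4.5% in these data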;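 note: 0% = IMP-1 with DMSO and 100% = DMSO wells lacking enzyme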
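System: Purified recombinant IMP-1 metallo-beta-lactamase enzyme | Measured by: Fluorescence quenching readout, ex 480/em 530 nm | Replication: Singlicate | Incubation: 15 min preincubation plus 25 min reaction at 25 °C | Evaluation: Percent inhibition from optical density relative to buffer-blank wells | Benchmarks: DMSO with and without IMP-1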
VIM-2 inh = inhibitors of Pseudomonas aeruginosa VIM-2 metallo-beta-lactamase; inhibition, % at 5.6 µM; 0.89% of 290,000 active; purified VIM-2, nitrocefin hydrolysis, epi-absorbance fluorescence;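 active = inhibition above the mean of all tested compounds plus 3 SD, cutoff set per screening run, cut at about 7.5% in these data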;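 note: red hydrolysis product quenches plate fluorescence so inhibitors raise well fluorescence; 0% = enzyme with DMSO and 100% = DMSO without enzyme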
Yeast superoxide = lowers age-related superoxide in aged yeast cells; S. cerevisiae aged cells, superoxide DHE fluorescence; active compounds read low; superoxide response (% of plate mean), % at 10 µM; 0.18% of 330,000 active; AID 2690;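 active = superoxide response under a set limit, about three screen SD below normal, cut at about 65% in these data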;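 note: yeast aged for seven days with compound at 30 °C before DHE staining; 100% = average MFI of all compound-treated wells on the plate with controls excluded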
PHOSPHO1 inh = blocks human PHOSPHO1 phosphatase activity | recombinant PHOSPHO1, absorbance phosphatase assay | inhibition, % at 13.3 µM | Q8TCT1 | 1.1% of 290,000 active; in the data active = inhibition above about 60%
Target sequence (Q8TCT1 whole entry, looked up): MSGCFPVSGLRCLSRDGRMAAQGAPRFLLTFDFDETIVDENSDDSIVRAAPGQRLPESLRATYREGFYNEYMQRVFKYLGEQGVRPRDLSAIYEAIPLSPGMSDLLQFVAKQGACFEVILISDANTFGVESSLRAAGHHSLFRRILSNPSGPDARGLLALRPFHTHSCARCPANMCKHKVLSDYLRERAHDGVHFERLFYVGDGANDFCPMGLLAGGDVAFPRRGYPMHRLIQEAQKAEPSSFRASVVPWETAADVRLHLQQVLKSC
An asterisk follows results filed as active. Most compounds without a hit are left out; they make up all but 2.2% or so of the library.

Cc1cc(Nc2ccc(Br)cc2)n2nc(C)nc2n1 was read as PvdQ acylase -10, IMP-1 inh -3, VIM-2 inh 5, Yeast superoxide 96 and PHOSPHO1 inh 2.
Screening COC(=O)C1=C(C(=O)OC)[C@@H]2Nc3ccccc3[C@@]23C[C@@H](C(=O)OC)N=C3N1 returned PvdQ acylase 2, Yeast superoxide 110 and PHOSPHO1 inh 31.
For O=C(Cc1cccc(NC(=O)C2CCCN(C(=O)C3CCCCC3)C2)c1)Nc1cccc(C(=O)N2CCCC2)c1 (configuration not stated) the results were PvdQ acylase -11 and Yeast superoxide 91.
For NS(=O)(=O)c1ccc2c(c1)C1C=CCC1C(C1CC=CCC1)N2 (configuration not stated) the results were PvdQ acylase -25, IMP-1 inh 13*, VIM-2 inh 0, Yeast superoxide 118 and PHOSPHO1 inh 3.
For COCc1cc(CN2CCCC2)c(O)c2ncccc12 the results were PvdQ acylase 0, IMP-1 inh 0, VIM-2 inh 8.2*, Yeast superoxide 106 and PHOSPHO1 inh 29.
Screening O=C1NC(=S)SC1=C1CCCC1 returned PvdQ acylase -6, IMP-1 inh -1, VIM-2 inh 0, Yeast superoxide 90 and PHOSPHO1 inh 71*.
Screening O=Cc1cc(Br)c(OC(=O)N2CCOCC2)c(Br)c1 returned PvdQ acylase -17, IMP-1 inh 0, VIM-2 inh 0, Yeast superoxide 100 and PHOSPHO1 inh 20.
For CCOC(=O)C1(CCOc2ccccc2)CCN(Cc2ccc(O)cc2)CC1 the results were PvdQ acylase -17, IMP-1 inh 0, VIM-2 inh -1, Yeast superoxide 91 and PHOSPHO1 inh 14.
Screening N#C/C(=C\c1ccc[nH]1)C(=O)Nc1ccccc1[N+](=O)[O-] returned PvdQ acylase -8, IMP-1 inh -3, VIM-2 inh -3, Yeast superoxide 106 and PHOSPHO1 inh -34.
`COC(=O)c1ccc2nc(-c3ccc(S(C)(=O)=O)cc3)cn2c1` gave PvdQ acylase -10, IMP-1 inh 0, VIM-2 inh 0, Yeast superoxide 121 and PHOSPHO1 inh 37.
Screening COCCCN=C(c1ccco1)n1c(=S)nc(-c2ccco2)n(CCCOC)c1=S returned PvdQ acylase 5, IMP-1 inh -1, VIM-2 inh -1, Yeast superoxide 115 and PHOSPHO1 inh 98*.
`C#CC[N+](C)(C)C(C#Cc1ccccc1)CC=C` (configuration not stated) gave PvdQ acylase -6, IMP-1 inh -1, VIM-2 inh 2, Yeast superoxide 101 and PHOSPHO1 inh 9.
Screening CCOC(=O)c1c(CC(C)C)csc1/N=C/C1C(=O)CC(C)(C)CC1=O returned PvdQ acylase -4, IMP-1 inh 9.1*, VIM-2 inh -2, Yeast superoxide 89 and PHOSPHO1 inh 12.
For O=C(O)C(Cc1ccccc1[N+](=O)[O-])N1C(=O)c2ccccc2C1=O (configuration not stated) the results were PvdQ acylase 4.
For CCCCNC(=S)NNC(=O)c1csc(C)c1CC the results were PvdQ acylase -7, IMP-1 inh -1, VIM-2 inh -4, Yeast superoxide 103 and PHOSPHO1 inh 1.
`COc1ccc(C2CC(=O)N3CN(Cc4ccco4)CSC3=C2C#N)cc1` (configuration not stated) gave PvdQ acylase -8, IMP-1 inh 0, VIM-2 inh 2, Yeast superoxide 92 and PHOSPHO1 inh 58.
`Cc1ccc(-c2nnc3sc(C4COc5ccccc5O4)nn23)cc1` (configuration not stated) gave PvdQ acylase 0, IMP-1 inh -1, VIM-2 inh 0, Yeast superoxide 119 and PHOSPHO1 inh 24.
`C=CCNC(=S)NNC(=O)c1ccc(OC(C)C)cc1` gave PvdQ acylase -8, IMP-1 inh -2, VIM-2 inh -1, Yeast superoxide 95 and PHOSPHO1 inh 72*.
Cc1ccc(NC(N)=S)cc1 was read as PvdQ acylase -4, IMP-1 inh -1, VIM-2 inh 1, Yeast superoxide 106 and PHOSPHO1 inh 3.
CCC1=NN2C(=N)/C(=C\c3ccc(OCCOc4ccccc4OC)cc3)C(=O)N=C2S1 was read as PvdQ acylase 1, IMP-1 inh -4, VIM-2 inh -3, Yeast superoxide 107 and PHOSPHO1 inh 3.
Screening Clc1ccccc1-c1nnc2sc(C3COc4ccccc4O3)nn12 (configuration not stated) returned PvdQ acylase 8, IMP-1 inh -3, VIM-2 inh 1, Yeast superoxide 121 and PHOSPHO1 inh 80*.
CCCn1cnc2cc(NC(=O)c3ccco3)ccc21 was read as PvdQ acylase -7, IMP-1 inh -3, VIM-2 inh -3, Yeast superoxide 104 and PHOSPHO1 inh 63*.
`COc1cc2cc(CN(CCCN3CCOCC3)C(=O)Nc3ccc(F)cc3)c(=O)[nH]c2cc1OC` gave PvdQ acylase -10, IMP-1 inh 0, VIM-2 inh 8.8*, Yeast superoxide 80 and PHOSPHO1 inh 47.
O=C(Nc1ccc(C(=O)NCCCN2CCN(c3ccccc3)CC2)cc1)C1=CSCCO1 was read as PvdQ acylase -11, IMP-1 inh -3, VIM-2 inh -1, Yeast superoxide 97 and PHOSPHO1 inh 12.
CNC(=O)c1c(O)c2cccc3c2n(c1=O)CCC3 was read as PvdQ acylase -12, IMP-1 inh -3, VIM-2 inh 9.5*, Yeast superoxide 102 and PHOSPHO1 inh -2.
For COc1ccc(N2CC(C(=O)NCCCN3CCOCC3)CC2=O)cc1 (configuration not stated) the results were PvdQ acylase -7, IMP-1 inh -2, VIM-2 inh 0, Yeast superoxide 94 and PHOSPHO1 inh 60*.
Cc1cc2cc(C(c3nnnn3C3CCCC3)N(Cc3cccnc3)Cc3ccco3)c(=O)[nH]c2cc1C (configuration not stated) was read as PvdQ acylase -9, IMP-1 inh -1, VIM-2 inh -3, Yeast superoxide 108 and PHOSPHO1 inh 83*.
COc1ccccc1-n1cnnc1SCC(=O)c1cc(C)n(Cc2cccs2)c1C was read as PvdQ acylase 23, IMP-1 inh 4, VIM-2 inh 0, Yeast superoxide 104 and PHOSPHO1 inh 63*.
Screening CC(C)CN=Cc1c(O)c([N+](=O)[O-])cc2oc3c(c12)CCCC3 returned PvdQ acylase 20, IMP-1 inh 10*, VIM-2 inh -3, Yeast superoxide 69 and PHOSPHO1 inh -16.
COc1ccc(NC(=S)Nc2ccc(OC)cc2OC)c(OC)c1 was read as PvdQ acylase -7, IMP-1 inh -2, VIM-2 inh 0, Yeast superoxide 93 and PHOSPHO1 inh 64*.
`Cc1cc(NC(=O)CSc2n[nH]c(=O)[nH]c2=O)ccc1Br` gave PvdQ acylase -5, IMP-1 inh 0, VIM-2 inh -1, Yeast superoxide 115 and PHOSPHO1 inh 26.
O=C(CSc1n[nH]c(=O)[nH]c1=O)Nc1ccc(C(=O)O)cc1 was read as PvdQ acylase -7, IMP-1 inh 7.7*, VIM-2 inh 1, Yeast superoxide 107 and PHOSPHO1 inh 21.
